Measurements as given in ChEMBL document CHEMBL4020842, “Discovery of N1-(4-((7-Cyclopentyl-6-(dimethylcarbamoyl)-7 H-pyrrolo[2,3- d]pyrimidin-2-yl)amino)phenyl)- N8-hydroxyoctanediamide as a Novel Inhibitor Targeting Cyclin-dependent Kinase 4/9 (CDK4/9) and Histone Deacetlyase1 (HDAC1) against Malignant Cancer” (J Med Chem, 2018).
Calls of active or inactive are those of the source. No cut-off for these calls is given here.

Experiments:
T47D [1] = assay: Induction of apoptosis in human T47D cells after 48 hrs by Hoechst 33342 staining based assay; type: functional, cell-based
In short: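 T47D cultures were incubated with test agent for 48h, then stained with Hoechst 33342. Apoptotic bodies were examined by imaging and compared with untreated cells.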

A549 [2] = assay: Induction of apoptosis in human A549 cells assessed as necrotic cells at 5 uM after 48 hrs by annexin V-FITC/propidium iodide staining based flow cytometry (reference value: […]%); type: functional
A549 [3] = assay: Inhibition of CDK4 protein expression in human A549 cells at 0.1 to 1 uM after 24 hrs by immunofluorescence assay; type: functional, cell-based
In short: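 Cells treated 24 h with test compound or vehicle. For the CDK4 read-out the compound was used at 100 nM, and for acetyl-histone H3 at 1 µM. CDK4 and acetyl-histone H3 were then detected by immunofluorescence staining and compared with vehicle-treated cells.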

[4] = Half life in Sprague-Dawley rat at 20 mg/kg, po administered as single dose by HPLC analysis; type: ADME, organism-based; details: in vivo
T47D [5] = assay: Induction of apoptosis in human T47D cells assessed as late apoptotic cells at 10 uM after 48 hrs by annexin V-FITC/propidium iodide staining based flow cytometry (reference value: 6.16%); type: functional
A549 [6] = assay: Cell cycle arrest in human A549 cells assessed as accumulation at G2 phase at 2.5 to 10 uM after 24 hrs by propidium iodide staining based flow cytometry; type: functional
In short: (§1)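 Cells were exposed for 24 h to a range of concentrations (625 nM, 2.5 and 10 µM), with DMSO vehicle as control. They were then stained with propidium iodide and analysed by flow cytometry to obtain the percentages of cells in G0/G1, S and G2 phases.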

T47D [7] = assay: Induction of apoptosis in human T47D cells assessed as necrotic cells at 10 uM after 48 hrs by annexin V-FITC/propidium iodide staining based flow cytometry (reference value: 0.8%); type: functional
Hep 3B2 [8] = assay: Induction of apoptosis in human Hep3B cells assessed as caspase-3 cleavage after 48 hrs by Western blot method; type: functional, cell-based
In short: (§2)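 Cells were treated with or without compound and control for 48 h, then lysed. Bcl-2 and cleaved caspase 3 were assessed by Western blot.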

MDA-MB-231 = assay: Induction of apoptosis in human MDA-MB-231 cells assessed as late apoptotic cells at 1 uM after 48 hrs by annexin V-FITC/propidium iodide staining based flow cytometry (reference value: 1.53%); type: functional
[9] = MRT (0 to infinity) in Sprague-Dawley rat at 20 mg/kg, po administered as single dose by HPLC analysis; type: ADME, organism-based; details: in vivo
HepG2 = assay: Induction of apoptosis in human HepG2 cells assessed as live cells at 1 uM after 48 hrs by annexin V-FITC/propidium iodide staining based flow cytometry (reference value: 96.7%); type: functional
Hep 3B2 [10] = assay: Induction of apoptosis in human Hep3B cells assessed as reduction in Bcl2 protein expression after 48 hrs by Western blot method; type: functional, cell-based; in short: as §2
Histone deacetylase 1 = Histone deacetylase 1 (Homo sapiens, UniProt Q13547); assay: Inhibition of HDAC1 (unknown origin)
CDK4/CDK9 (Homo sapiens) = CDK4/CDK9 (Homo sapiens) (UniProt P11802+P50750); assay: Inhibition of CDK4/CDK9 in human MDA-MB-231 cells assessed as reduction in Rb phosphorylation at Ser807/811 residues at 1 uM after 48 hrs by Western blot method; type: cell-based
[11] = Apparent volume of distribution at steady state in Sprague-Dawley rat at 20 mg/kg, iv administered as single dose by HPLC analysis; type: ADME, organism-based; details: in vivo, read-out: Vdss(app)
NCI-H460 = assay: Cell cycle arrest in human NCI-H460 cells assessed as accumulation at G2 phase at 2.5 to 10 uM after 24 hrs by propidium iodide staining based flow cytometry; type: functional; in short: as §1

Histone deacetylase 1, sequence (Q13547 whole entry): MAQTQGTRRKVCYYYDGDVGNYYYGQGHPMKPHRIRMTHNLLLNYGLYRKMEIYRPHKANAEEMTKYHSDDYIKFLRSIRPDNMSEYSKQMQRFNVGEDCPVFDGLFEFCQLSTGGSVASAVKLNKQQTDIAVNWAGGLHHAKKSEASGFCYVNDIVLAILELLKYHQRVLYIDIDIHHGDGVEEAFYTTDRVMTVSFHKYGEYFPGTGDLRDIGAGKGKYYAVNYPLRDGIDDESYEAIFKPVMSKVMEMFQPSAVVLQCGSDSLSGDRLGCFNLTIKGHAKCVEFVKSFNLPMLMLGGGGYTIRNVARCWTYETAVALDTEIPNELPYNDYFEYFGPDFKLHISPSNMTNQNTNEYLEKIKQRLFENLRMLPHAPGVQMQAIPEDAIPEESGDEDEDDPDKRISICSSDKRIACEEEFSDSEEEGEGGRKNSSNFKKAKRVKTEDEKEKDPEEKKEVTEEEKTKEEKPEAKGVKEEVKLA
CDK4/CDK9 (Homo sapiens), sequence (P11802 whole entry, looked up): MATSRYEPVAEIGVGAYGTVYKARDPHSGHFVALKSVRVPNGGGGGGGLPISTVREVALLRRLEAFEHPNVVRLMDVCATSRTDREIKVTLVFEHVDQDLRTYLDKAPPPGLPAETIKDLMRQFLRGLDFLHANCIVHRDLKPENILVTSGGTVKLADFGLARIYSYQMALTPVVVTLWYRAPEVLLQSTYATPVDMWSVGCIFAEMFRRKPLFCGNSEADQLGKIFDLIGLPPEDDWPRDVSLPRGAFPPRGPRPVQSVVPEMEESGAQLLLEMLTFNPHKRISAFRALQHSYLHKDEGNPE
CDK4/CDK9 (Homo sapiens), sequence (P50750 whole entry, looked up): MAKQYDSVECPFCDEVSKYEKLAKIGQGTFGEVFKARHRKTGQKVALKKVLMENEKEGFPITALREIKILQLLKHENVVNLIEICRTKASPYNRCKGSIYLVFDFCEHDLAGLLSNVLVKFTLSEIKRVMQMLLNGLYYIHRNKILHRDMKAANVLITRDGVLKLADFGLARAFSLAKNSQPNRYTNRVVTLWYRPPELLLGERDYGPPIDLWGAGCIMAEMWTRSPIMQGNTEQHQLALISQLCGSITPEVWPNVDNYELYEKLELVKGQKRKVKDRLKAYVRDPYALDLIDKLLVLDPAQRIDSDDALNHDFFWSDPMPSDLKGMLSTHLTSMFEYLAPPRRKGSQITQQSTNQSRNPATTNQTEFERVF

In the case of `CN(C)C(=O)c1cc2cnc(Nc3ccc(NC(=O)CCCCCCC(=O)NO)cc3)nc2n1C1CCCC1`, the Activity (T47D [1]) is reported as “Active”, the Activity (A549 [2]) is reported as 4.16% and the inhibition (A549 [3]) is reported as “Active”. For the same compound, the half-life [4] was 14.9 h, the Activity (T47D [5]) was 17.1% and the Activity (A549 [6]) was “Active”. The Activity (T47D [7]) was 2.62%, the Activity (Hep 3B2 [8]) was “Active” and the Activity (MDA-MB-231) was 1.97%. For the same compound, the MRT inf [9] was 20.3 h, the Activity (HepG2) was 87.4% and the Activity (Hep 3B2 [10]) was “Active”. The IC50 (Histone deacetylase 1) was 2.2 nM, the inhibition (CDK4/CDK9 (Homo sapiens)) was “Active” and the Vd [11] was 49 L/kg. The Activity (NCI-H460) was “Active”.
